Reference: ChEMBL document CHEMBL1146033, “Synthesis, calpain inhibitory activity, and cytotoxicity of P2-substituted proline and thiaproline peptidyl aldehydes and peptidyl alpha-ketoamides” (J Med Chem, 2006)

Tests used:
[1] = tested on: PC-3; test: Antiproliferative activity against human PC3 cell line by MTT assay; format: functional
Method in brief: (§1)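 Cells seeded at 2000 to 15000 per well, exposed to drug at 1 to 100 µM for 96 h at 37 °C, 5% CO2; untreated wells as negative control. MTT (5 mg/mL) added for final 2-4 h, formazan dissolved in DMSO, absorbance at 595 nm. GI50 (50% reduction in living cells vs untreated) from nonlinear regression of % survival against concentration.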

[2] = tested on: HeLa; test: Antiproliferative activity against human HeLa cell line by MTT assay; format: functional; method in brief: as §1
[3] = target: T1, Calpain-1 catalytic subunit (Sus scrofa, UniProt P35750); test: Inhibition of porcine erythrocyte mu calpain
T1 sequence (P35750 whole entry): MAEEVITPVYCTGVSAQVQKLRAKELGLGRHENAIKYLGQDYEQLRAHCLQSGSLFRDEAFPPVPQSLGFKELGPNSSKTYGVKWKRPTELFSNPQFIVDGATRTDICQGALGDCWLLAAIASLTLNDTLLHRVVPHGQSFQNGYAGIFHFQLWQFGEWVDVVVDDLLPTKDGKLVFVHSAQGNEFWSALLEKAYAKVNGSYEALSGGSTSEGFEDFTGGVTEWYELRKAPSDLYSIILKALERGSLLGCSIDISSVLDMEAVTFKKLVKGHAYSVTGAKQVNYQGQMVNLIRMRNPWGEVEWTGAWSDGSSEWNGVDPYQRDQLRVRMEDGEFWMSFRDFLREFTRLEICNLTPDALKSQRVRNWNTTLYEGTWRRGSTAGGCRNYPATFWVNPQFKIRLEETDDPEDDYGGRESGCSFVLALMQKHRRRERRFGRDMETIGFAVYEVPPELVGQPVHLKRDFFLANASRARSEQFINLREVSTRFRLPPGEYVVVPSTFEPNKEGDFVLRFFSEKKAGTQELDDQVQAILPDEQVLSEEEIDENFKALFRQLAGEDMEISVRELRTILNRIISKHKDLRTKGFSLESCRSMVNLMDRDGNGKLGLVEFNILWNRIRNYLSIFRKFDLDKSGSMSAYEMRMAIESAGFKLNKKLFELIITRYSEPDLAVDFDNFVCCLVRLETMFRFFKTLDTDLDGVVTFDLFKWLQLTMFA
Method in brief: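 µ-Calpain (1 µg, porcine erythrocyte) in 50 mM Tris HCl pH 7.4, 50 mM NaCl, 10 mM DTT, 1 mM EDTA, 1 mM EGTA, 5 mM CaCl2, fluorogenic Suc-Leu-Tyr-AMC at 0.2 or 1.0 mM, varying inhibitor in DMSO (2% total). Ki from Dixon plots (1/v vs I) of triplicate-averaged data, intersecting lines r ≥ 0.95.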

[4] = tested on: DU-145; test: Antiproliferative activity against human DU145 cell line by MTT assay; format: functional; method in brief: as §1
[5] = target: Cathepsin B (Homo sapiens, UniProt P07858); test: Inhibition of human liver cathepsin B
Method in brief: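 Human liver cathepsin B (1 nM) in 50 mM NaOAc pH 6.0, 1 mM EDTA, 0.5 mM DTT, with Z-Arg-Arg-AMC at 50 or 250 µM and varying inhibitor in DMSO (2% total). Ki from Dixon plots of triplicate-averaged data, intersecting lines r ≥ 0.95; selectivity ratio = cathepsin B Ki / µ-calpain Ki.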

[6] = Selectivity ratio, Ki for human cathepsin B/Ki for porcine mu calpain
[7] = tested on: Daudi; test: Antiproliferative activity against human Daudi cell line by MTT assay; format: functional; method in brief: as §1
[8] = tested on: Jurkat; test: Antiproliferative activity against human Jurkat cell line by MTT assay; format: functional; method in brief: as §1
[9] = tested on: Jurkat; test: Inhibition of calpain-mediated production of spectrin breakdown products in Jurkat cells at 20 uM; format: functional, Homo sapiens; parameters: scale not given: the % may be the effect or the level left
Method in brief: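 Jurkat cells washed in HEPES-buffered saline, preincubated 10 min with inhibitor at 20 µM, then ionomycin (20 µM final) and Ca2+ (5 mM final) added; 60 min at 37 °C. Lysates resolved by SDS-PAGE, immunoblotted for α-spectrin and β-actin, chemiluminescence. 145/150-kDa spectrin breakdown doublet quantified by densitometry, normalized to β-actin.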

GI50 [1]	GI50 [2]	Ki [3]	GI50 [4]	Ki [5]	Selectivity ratio [6]	GI50 [7]	GI50 [8]	SMILES	Activity [9]
6.38 µM	5.42 µM	0.042 µM	6.29 µM	0.11 µM	2.61	4.48 µM	5.97 µM	O=CC(Cc1ccccc1)NC(=O)[C@H]1CSCN1S(=O)(=O)c1ccc(I)cc1 (mixture of isomers)	–
–	–	0.191 µM	–	2.54 µM	13	–	–	O=CC(Cc1ccccc1)NC(=O)[C@H]1CCCN1S(=O)(=O)c1cccc2ccccc12 (mixture of isomers)	–
49.3 µM	40.4 µM	0.02 µM	42.4 µM	3.75 µM	188	32.5 µM	33.8 µM	O=CC(Cc1ccccc1)NC(=O)[C@H]1CCCN1S(=O)(=O)c1ccc([N+](=O)[O-])cc1 (stereo not given in full)	22.8%
–	–	0.256 µM	–	5.45 µM	21.3	–	–	O=CC(Cc1ccccc1)NC(=O)[C@H]1CCCN1S(=O)(=O)c1cccc([N+](=O)[O-])c1 (mixture of isomers)	–
20.8 µM	22.9 µM	0.85 µM	22.6 µM	6.9 µM	8.12	19.6 µM	21.9 µM	Cc1ccc(S(=O)(=O)N2CCC[C@@H]2C(=O)NC(Cc2ccccc2)C(=O)C(=O)NCCc2ccccc2)cc1 (mixture of isomers)	–
–	–	0.141 µM	–	5.4 µM	38.2	–	–	O=CC(Cc1ccccc1)NC(=O)[C@H]1CCCN1S(=O)(=O)c1ccc(Cl)cc1 (mixture of isomers)	–
–	–	0.313 µM	–	1.48 µM	4.72	–	–	CCCCS(=O)(=O)N1CCC[C@@H]1C(=O)NC(C=O)Cc1ccccc1 (mixture of isomers)	–
14.6 µM	31.4 µM	0.45 µM	30 µM	2.59 µM	5.7	22.4 µM	23.8 µM	COc1ccc(S(=O)(=O)N2CCC[C@@H]2C(=O)NC(Cc2ccccc2)C(=O)C(=O)NCCc2ccccc2)cc1 (mixture of isomers)	–
–	–	0.128 µM	–	4.42 µM	34.5	–	–	O=CC(Cc1ccccc1)NC(=O)[C@H]1CCCN1S(=O)(=O)c1ccc(Br)cc1 (mixture of isomers)	–
–	–	0.033 µM	–	4.18 µM	131	–	–	O=CC(Cc1ccccc1)NC(=O)[C@H]1CCCN1S(=O)(=O)c1ccc(I)cc1 (mixture of isomers)	–
–	–	0.196 µM	–	2.47 µM	13	–	–	O=CC(Cc1ccccc1)NC(=O)[C@H]1CCCN1S(=O)(=O)c1ccccc1 (mixture of isomers)	–
27.8 µM	27.6 µM	0.28 µM	31.8 µM	12.1 µM	18.1	23.1 µM	21.3 µM	O=C(NCCc1ccccc1)C(=O)C(Cc1ccccc1)NC(=O)[C@H]1CCCN1S(=O)(=O)c1ccc([N+](=O)[O-])cc1 (mixture of isomers)	–
27.1 µM	27.4 µM	0.386 µM	24.8 µM	6.99 µM	18.1	24.8 µM	24.2 µM	O=CC(Cc1ccccc1)NC(=O)[C@H]1CCCN1S(=O)(=O)c1ccc(F)cc1 (mixture of isomers)	–
40.1 µM	48.9 µM	0.081 µM	45.2 µM	12.1 µM	151	16.7 µM	17.6 µM	Cc1ccc(S(=O)(=O)N2CCC[C@@H]2C(=O)NC(C=O)Cc2ccccc2)cc1 (stereo not given in full)	–
–	–	0.836 µM	–	3.5 µM	1.19	–	–	CC(C)S(=O)(=O)N1CCC[C@@H]1C(=O)NC(C=O)Cc1ccccc1 (mixture of isomers)	–
19.7 µM	38.5 µM	0.037 µM	63.2 µM	1.48 µM	40	35.3 µM	25.4 µM	COc1ccc(S(=O)(=O)N2CCC[C@@H]2C(=O)NC(C=O)Cc2ccccc2)cc1 (mixture of isomers)	–
–	–	0.074 µM	–	0.09 µM	1.21	–	–	O=CC(Cc1ccccc1)NC(=O)[C@H]1CSCN1S(=O)(=O)c1ccc(Br)cc1 (mixture of isomers)	–
–	–	0.09 µM	–	0.23 µM	2.5	–	–	O=CC(Cc1ccccc1)NC(=O)[C@H]1CSCN1S(=O)(=O)c1ccc(Cl)cc1 (mixture of isomers)	–
5.17 µM	4.37 µM	0.07 µM	6 µM	0.119 µM	1.7	2.17 µM	3.21 µM	Cc1ccc(S(=O)(=O)N2CSC[C@@H]2C(=O)NC(C=O)Cc2ccccc2)cc1 (stereo not given in full)	82.4%
7.04 µM	7.12 µM	0.11 µM	6.22 µM	0.34 µM	3.09	3.54 µM	6.13 µM	O=CC(Cc1ccccc1)NC(=O)[C@H]1CSCN1S(=O)(=O)c1ccc(F)cc1 (mixture of isomers)	–
–	–	0.424 µM	–	4.61 µM	10.9	–	–	O=CC(Cc1ccccc1)NC(=O)[C@H]1CCCN1S(=O)(=O)c1ccccc1[N+](=O)[O-] (mixture of isomers)	–
